Laboratory results published in PMC6690187 (Cancer chemotherapy and pharmacology, 2012).

What was measured:
[1] = test system: xenograft models of glioma (SF295), lung (H522), breast (MDA-MB-435), ovarian (OVCAR-3) cancers; conditions: SF295, H522, MDA-MB-435, OVCAR-3 xenografts; cited from earlier work
[2] = in vitro assays and xenograft studies; cited from earlier work
[3] = Urinary and fecal excretion, higher dose in CD-1 mice; type: in vivo; conditions: 40 mg/kg i.v.
[4] = S9 metabolism, mouse hepatic S9 fractions; type: in vitro ADME; conditions: mouse S9 1 mg/ml, 10 μM, within an hour of incubation, 37°C
[5] = S9 metabolism, rat hepatic S9 fractions; type: in vitro ADME; conditions: rat S9 1 mg/ml, 10 μM, within an hour of incubation, 37°C
NCI60 = conditions: read-out: average GI50; NCI60 screening, cytotoxic activity; cited from earlier work
six different cell lines = conditions: cited from earlier work
[6] = Pharmacokinetic studies in nude mice; type: in vivo, female athymic nude mice; conditions: for intact compound in plasma / time to highest plasma concentration: solution formulation
Method in brief: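 Female athymic nude mice (~25 g) received a solution formulation (PEG400/EtOH/Tween 80/D5W) at 20 mg/kg i.v., 50 mg/kg i.p. or 100 mg/kg p.o. Others received a suspension (0.05% Tween 80/saline) at 15 mg/kg i.p. or 100 mg/kg p.o. Heparinized retro-orbital blood was taken from 5 min to 24 h (i.v.) or 10 min to 48 h, with ≥3 samples per time point. Plasma was extracted with acetonitrile and measured by HPLC-UV.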

[7] = Stability of ML-970 in mouse plasma; type: in vitro ADME; conditions: for compound remaining intact: 4°C
Method in brief: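 Mouse plasma was spiked with 1 or 10 μM test compound. Samples were held at 37°C in a water bath (sampled at 5, 10, 20, 30 and 60 min and at 2, 4 and 8 h), at 4°C (0.5–24 h) or at −80°C (1, 2 and 4 weeks). Each sample was extracted and measured by HPLC-UV at 308 nm. Remaining amount was expressed as % of the starting concentration versus time.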

[8] = S9 metabolism, human hepatic S9 fractions; type: in vitro ADME; conditions: human S9 1 mg/ml, 10 μM, within an hour of incubation, 37°C
mouse plasma proteins = assay: Binding to mouse plasma proteins; type: in vitro ADME; conditions: 37°C 1 h
Method in brief: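 Test compound added to mouse plasma at 0.1, 1.0 and 10 μM and held at 37°C for 1 h; methanol replaced plasma in controls. Samples were centrifuged through 30 kDa ultrafiltration units at 2,000×g until dry. Filtrate (free, F) and unfiltered solution (total, T) were each measured in triplicate by HPLC-UV at 308 nm. Filter-bound amount (X) was included: % bound = [(T–F–X)/T] × 100.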

[9] = test system: MDA-MB-435 breast cancer xenograft; conditions: oral doses 70-280 mg/kg and i.v. dose 10 mg/kg; cited from earlier work
[10] = Pharmacokinetic and tissue distribution studies in CD-1 mice; type: in vivo, female CD-1 mice
[11] = Urinary and fecal excretion after i.v. injection; type: in vivo, mice; conditions: i.v. injection 20 mg/kg, first 48 h, parent compound
Method in brief: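 Female nude mice dosed i.v. (20 mg/kg, solution formulation) were housed in metabolic cages, and urine and feces were collected for up to 48 h. Containers and cages were rinsed twice with 0.9% saline. Urine and each wash were extracted directly, analysed separately and summed. Feces were homogenized in PBS (5 ml/g), extracted with acetonitrile and measured by HPLC. Results were expressed as % of dose.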

[12] = Preliminary pharmacokinetics; type: in vivo, female Sprague-Dawley rats; conditions: rats, oral 2.5 vs 5 mg/kg; exception intestine
Method in brief: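 Female Sprague-Dawley rats received oral doses of 2.5 or 5 mg/kg in (PEG400/EtOH/Tween 80 = 6:3:1)/D5W = 1:2, either as a single dose or once daily for 5 days. Plasma was sampled at 1, 6 and 12 h. Lungs, liver, kidneys, small intestine and small-intestine contents were collected at 12 h on days 1 and 5. Tissues were homogenized in PBS, extracted with acetonitrile and analysed by HPLC.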

[13] = nude mice, 0.05% Tween 80/Saline, i.p., 15 mg/kg, plasma
[14] = nude mice, 0.05% Tween 80/Saline, p.o., 100 mg/kg, plasma
[15] = nude mice, PEG400/EtOH/Tween 80/D5W, i.p., 50 mg/kg, plasma
[16] = nude mice, PEG400/EtOH/Tween 80/D5W, i.v., 20 mg/kg, plasma
[17] = nude mice, PEG400/EtOH/Tween 80/D5W, p.o., 100 mg/kg, plasma
[18] = CD-1 mice, PEG400/EtOH/Tween 80/D5W, i.v., 2.5 mg/kg, plasma
[19] = CD-1 mice, PEG400/EtOH/Tween 80/D5W, p.o., 2.5 mg/kg, plasma
[20] = CD-1 mice, PEG400/EtOH/Tween 80/D5W, p.o., 5 mg/kg, plasma

COc1cc2cc(C(=O)Nc3cc(N)c4ccccc4c3CCCl)[nH]c2c(OC)c1OC [ML-970]
antitumor effects in xenograft models [1]: significant antitumor effects in all of the models | liver and bone marrow toxicity compared with other CC-1065 analogs [2]: decreased liver and bone marrow toxicity | compound excreted in urine ([3]; 48 h after treatment): about 1% | parental compound excreted in feces ([3]; first 8 h): less than 0.1% | loss of parent compound with S9 enzymes [4]: no significant loss of the parent compound | loss of parent compound with S9 enzymes [5]: no significant loss of the parent compound | GI50 (NCI60): 0.034 µM | cell lines killed in hollow fiber assay (six different cell lines): efficiently killing six different cell lines | hollow fiber assay total score (six different cell lines): 54 points | toxicity observed in pharmacokinetic studies ([6]; doses from 10 to 100 mg/kg, soluble and suspension formulations): did not observe any toxicity | AUC0~∞ [6, 13]: 5350 ng·h/mL | CL or CL/F [6, 13]: 2.67 mL/g/h | Cmax [6, 13]: 1160 ng/mL | MRT [6, 13]: 6.21 h | T1/2 [6, 13]: 6.14 h | Tmax [6, 13]: 1 h | AUC0~∞ [6, 14]: 11520 ng·h/mL | CL or CL/F [6, 14]: 8.07 mL/g/h | Cmax [6, 14]: 1520 ng/mL | MRT [6, 14]: 8.1 h | T1/2 [6, 14]: 6.73 h | Tmax [6, 14]: 1 h | intact compound in plasma ([6]; nude mice, 8 h after i.v. 20 mg/kg): still detectable | intact compound in plasma ([6]; nude mice, 24 h after i.p. 50 mg/kg): could still be detected | intact compound in plasma ([6]; nude mice, 24 h after p.o. 100 mg/kg): could still be detected | AUC0~∞ [6, 15]: 42110 ng·h/mL | CL or CL/F [6, 15]: 1.19 mL/g/h | Cmax [6, 15]: 20390 ng/mL | MRT [6, 15]: 2.5 h | T1/2 [6, 15]: 4.58 h | Tmax [6, 15]: 0.17 h | AUC0~∞ [6, 16]: 14890 ng·h/mL | CL or CL/F [6, 16]: 1.35 mL/g/h | Cmax [6, 16]: 22350 ng/mL | MRT [6, 16]: 0.87 h | T1/2 [6, 16]: 0.78 h | Tmax [6, 16]: 0 h | Vss [6, 16]: 1.18 mL/g | F^oral ([6]; nude mice, PEG400/EtOH/Tween 80/D5W, p.o., 100 mg/kg): 0.53 | AUC0~∞ [6, 17]: 39630 ng·h/mL | CL or CL/F [6, 17]: 2.52 mL/g/h | Cmax [6, 17]: 18930 ng/mL | MRT [6, 17]: 2.82 h | T1/2 [6, 17]: 4.26 h | Tmax [6, 17]: 0.5 h | time to highest plasma concentration ([6]; nude mice, i.p. 50 mg/kg): 10 min | time to highest plasma concentration ([6]; nude mice, oral gavage 100 mg/kg): 30 min | compound remaining intact ([7]; 24-h storage (summary)): approximately 90% | compound remaining intact ([7]; 24 h, 1 μM): 88.6% | compound remaining intact ([7]; 24 h, 10 μM): 92.4% | compound remaining ([7]; 37°C, 8-h incubation, both 1 and 10 μM (summary)): approximately 70% | compound remaining ([7]; 37°C, 8 h, 1 μM): 70.9% | compound remaining ([7]; 37°C, 8 h, 10 μM): 70.2% | compound remaining ([7]; −80°C, 4 weeks, 1 μM): 87.5% | compound remaining ([7]; −80°C, 4 weeks, 10 μM): 89.8% | degradation on storage ([7]; −80°C, a week of storage): no significant degradation | loss of parent compound with S9 enzymes [8]: no significant loss of the parent compound | binding to plasma proteins (mouse plasma proteins; 0.1 μM): 87.57% | binding to plasma proteins (mouse plasma proteins; 1.0 μM): 89.31% | binding to plasma proteins (mouse plasma proteins; 10.0 μM): 90.89% | tumor growth [9]: inhibited tumor growth | weight loss (index for host toxicity) [9]: no weight loss | AUC0~∞ [10, 18]: 1960 ng·h/mL | CL or CL/F [10, 18]: 1.27 mL/g/h | Cmax [10, 18]: 4340 ng/mL | MRT [10, 18]: 2.76 h | T1/2 [10, 18]: 0.31 h | Tmax [10, 18]: 0 h | Vss [10, 18]: 3.52 mL/g | F^oral ([10]; CD-1 mice, PEG400/EtOH/Tween 80/D5W, p.o., 2.5 mg/kg): 0.43 | AUC0~∞ [10, 19]: 850 ng·h/mL | CL or CL/F [10, 19]: 2.61 mL/g/h | Cmax [10, 19]: 550 ng/mL | MRT [10, 19]: 8.28 h | T1/2 [10, 19]: 10.73 h | Tmax [10, 19]: 0.08 h | F^oral ([10]; CD-1 mice, PEG400/EtOH/Tween 80/D5W, p.o., 5 mg/kg): 0.44 | AUC0~∞ [10, 20]: 1730 ng·h/mL | CL or CL/F [10, 20]: 3.22 mL/g/h | Cmax [10, 20]: 990 ng/mL | MRT [10, 20]: 1.8 h | T1/2 [10, 20]: 2.97 h | Tmax [10, 20]: 0.5 h | tissue distribution ([10]; mice, i.v. 2.5 mg/kg and p.o. 2.5 mg/kg, levels stayed relatively high for at least 24 h): high levels of ML-970 in the liver, gallbladder, and small intestine | compound excreted in feces [11]: 1.14% | compound excreted in urine [11]: less than 0.5% | tissue concentrations between two doses [12]: no significant difference
